Hits are enriched below; roughly 2.9% of the tested compounds scored in any of these assays.
CHO-K1 Ca ag – counter-screen for M1 agonists: effect in parental CHO-K1 cells; Fluo-8 calcium fluorescence; scaled to maximal ATP response, vehicle zero; activation, % at 3 µM; actives 0.48% (n = 360,000); in the data active = activation above about 15%;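 note: untransfected CHO-K1 host cells lacking M1 receptor as counterscreen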
CHO parental Ca – ATP-evoked calcium signal inhibitors, parental CHO, primary screen, counter-screen for OX1R antagonist project, cell-based, fluorescence, Fluo-8 calcium dye. parental CHO-K1, ATP-induced calcium, Fluo-8 fluorescence. inhibition, % at 5.6 µM. actives 0.63% (n = 330,000). AID 463079, 2010;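 active = inhibition above that plate's mean sample inhibition plus 3 SD, cut at about 26% in these data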;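 note: 0% = ATP-challenged DMSO wells and 100% = DMSO wells without ATP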
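Measured by: calcium-sensitive Fluo-8 fluorescence / Test system: CHO parental line / Controls: ATP-challenged DMSO wells low, unchallenged DMSO wells high / Measure: % inhibition / Compound: single nominal dose of 5.6 µM per compound / Replicates: single well per compound, no replicates / Reagent: ATP as calcium-mobilizing challenge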
CHO-K1 Ca antag – counter-screen for M1 antagonists: effect in parental CHO-K1 cells. ATP-induced calcium, Fluo-8 fluorescence. inhibition, % at 3 µM. actives 0.6% (n = 360,000). AID 602250;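 active = inhibition above a per-plate cutoff, the plate's mean sample inhibition plus 3 SD, cut at about 24% in these data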;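 note: 0% = DMSO plus EC80 ATP and 100% = DMSO alone without ATP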
CHO-K1 Ca PAM – nonselective calcium activators in parental CHO-K1 cells, primary screen, counter-screen for M1 PAM project, cell-based, Fluo-8 calcium fluorescence, full deck, 1536-well; ATP EC20; 0% at ATP EC20, 100% at ATP max; actives 0.02% (n = 360,000); activation, % at 3 µM;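 active = activation above the run cutoff, the mean activation of all test compounds plus 3 SD, cut at about 40% in these data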;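 note: peak over basal fluorescence ratio in a 140 s read after ATP addition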
OX1R antag-1 – OX1R (HCRTR1) antagonists, primary screen, fluorescence, CHO/OX1R cells, Fluo-8 calcium, orexin A; AID 434989, 2010; actives 0.43% (n = 330,000); Orexin/Hypocretin receptor type 1 (Homo sapiens), O43613; Fluo-8 calcium fluorescence; inhibition, % at 5 µM;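 active = inhibition above its plate's threshold, mean inhibition of all tested compounds on the plate plus 3 SD, cut at about 37% in these data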;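 note: 0% = orexin A challenge wells and 100% = SB-334867-A antagonist wells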
Target sequence (O43613 whole entry, looked up): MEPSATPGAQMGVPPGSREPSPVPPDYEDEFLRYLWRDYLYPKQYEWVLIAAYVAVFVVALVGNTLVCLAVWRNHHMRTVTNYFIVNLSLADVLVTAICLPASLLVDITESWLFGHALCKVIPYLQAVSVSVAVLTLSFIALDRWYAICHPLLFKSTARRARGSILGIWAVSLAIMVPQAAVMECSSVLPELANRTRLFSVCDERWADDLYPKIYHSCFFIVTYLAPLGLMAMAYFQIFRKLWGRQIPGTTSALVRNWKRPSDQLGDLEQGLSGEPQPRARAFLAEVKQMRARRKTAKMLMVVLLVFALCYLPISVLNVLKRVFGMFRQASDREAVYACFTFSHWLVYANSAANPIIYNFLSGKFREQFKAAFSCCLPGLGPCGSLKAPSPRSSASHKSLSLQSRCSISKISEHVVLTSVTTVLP
OX1R antag-2 – antagonists of human orexin 1 receptor (OX1R); Orexin/Hypocretin receptor type 1 (Homo sapiens), O43613; OX1R-expressing cells, FRET antagonist read-out; inhibition, % at 6.6 µM; actives 1.8% (n = 330,000); AID 485270, 2010; in the data active = inhibition mostly above about 38%, no sharp cut-off; inactive = mostly below about 40%;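 note: 0% = agonist challenge alone and 100% = reference antagonist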
An asterisk follows results filed as active; x = no result shown.

SMILES	CHO-K1 Ca ag	CHO parental Ca	CHO-K1 Ca antag	CHO-K1 Ca PAM	OX1R antag-1	OX1R antag-2
CC(=O)OCC(=O)C1CCC2C3CCC4=CC(=O)C=CC4(C)C3CCC12C (stereo unspecified)	3	x	-5	21	x	x
COc1ccc(NC2c3ccccc3C(=O)N2c2ccccn2)cc1 (stereo unspecified)	0	-24	-16	8	-12	26
COc1cccc(NC(=O)C2=COCCO2)c1	0	-11	2	-2	8	9
CC(C)(C)NS(=O)(=O)c1ccc(CCC(=O)Nc2cc(Cl)ccc2Oc2ccccc2)cc1	3	43*	-5	23	65*	81*
CCN(CC)C(=O)C(Oc1ccc(S(=O)(=O)N2CCCC2)cc1[N+](=O)[O-])c1ccccc1 (stereo unspecified)	1	0	11	-7	6	63*
CC(=O)Oc1c(C)cc(Cl)cc1C(=O)Nc1ccc([N+](=O)[O-])cc1Cl	13	15	23	4	-4	71*
COc1ccc(CCNC(=O)c2ccc(Cl)c(S(=O)(=O)N3CCCC3)c2)cc1	16*	-10	-6	0	3	12
Nc1ncncc1-c1ccccc1Cl	0	x	-1	-10	x	x
Cc1ccc(SCCNC(=O)c2ccc(C)c(S(=O)(=O)Nc3ccccc3C)c2)cc1	2	8	-23	2	20	48*
CC(CN1CCCCC1)NC(=O)c1cc(-c2ccccn2)nc2ccc(Cl)cc12 (stereo unspecified)	2	-24	-17	15	-21	6
CCOC(=O)COn1c(SCC(=O)OCC)nc2ccccc2c1=O	1	-8	26*	-9	-25	6
Cn1c(=O)oc2cc(S(=O)(=O)N3CCC(C(=O)NCCc4ccccc4)CC3)ccc21	0	41*	6	-23	-6	8
Cc1cccc(NS(=O)(=O)c2c(C(=O)N3CCCC3)c(C)n(C)c2C)c1	0	-4	-4	15	-9	9
Cc1cc(C)c(S(=O)(=O)c2ccc(C(C)(C)C)cc2)c(Cl)n1	1	43*	6	-7	2	11
O=C(/C=C/c1ccc2c(c1)OCO2)Nc1cccnc1	1	-14	-13	23	-21	13
COC(=O)CCSc1cc(NCCOC(C)=O)c([N+](=O)[O-])c2nonc12	0	2	-9	11	-5	53*
COc1cc(C2Nc3ccc4ncccc4c3C3=C2C(=O)CC(C)(C)C3)cc(OC)c1O (stereo unspecified)	1	-14	-9	19	-14	20
Cc1ccc(Cn2c(=N)n(CC(O)COc3ccccc3)c3ccccc32)cc1 (stereo unspecified)	4	41*	-2	16	52*	-7
CCn1c(=O)c(CCC(=O)N2CCN(c3ccccn3)CC2)c(C)c2c(C)nn(-c3cccc(C)c3)c21	1	-12	-8	10	-28	20
Cc1cnc(=O)[nH]c1SCc1cccc(C(F)(F)F)c1	3	-16	-2	-6	-17	20
Oc1ccccc1-c1nc(NCc2ccco2)c2ccccc2n1	1	-17	14	16	-20	40*
CC(=O)N1CCN(c2ccc(Oc3ccc([N+](=O)[O-])c(C(F)(F)F)c3)cc2)CC1	14	44*	20	-18	9	51
FC(F)(F)c1ccc(-n2cnc3ccccc32)nc1	0	-12	3	-16	-6	27
COCc1cc(C)nc2sc(C(=O)Nc3cccc(OC)c3)c(N)c12	1	-14	1	1	-14	39*
CCCCC#Cc1ccc(C(=O)NNC(=O)Nc2ccccc2)o1	0	35*	-8	5	-19	5
SMILES	CHO-K1 Ca ag	CHO parental Ca	CHO-K1 Ca antag	CHO-K1 Ca PAM	OX1R antag-1	OX1R antag-2
Cc1c(C(=O)O)nn(-c2cccc(C(F)(F)F)c2)c(=O)c1C#N	0	0	-10	6	-13	38
COc1ccccc1Oc1ccc2c(c1)C(=O)N(c1cccc(O)c1)C2=O	6	-7	-3	12	8	3
CCOc1ccc(NS(=O)(=O)c2ccc(C(=O)N3CCCCC3)cc2)cc1	19*	10	6	-19	5	0
Cc1ccc2nc(NC(=O)CCNS(=O)(=O)c3cccs3)sc2c1	5	2	-6	21	5	20
O=C(c1ccc([N+](=O)[O-])o1)N1CCc2ccccc21	0	-11	6	-13	-16	42*
COCCOC(=O)c1[nH]c2c(c1C)C(=O)CC(c1ccccc1)C2 (stereo unspecified)	2	42*	8	-6	-6	27
CCCCNC(=O)c1cc2c(=O)n3cccc(C)c3nc2n(Cc2ccncc2)c1=N	-2	-16	11	-7	-22	41*
O=C(Nc1ccc(F)c(Cl)c1)Nc1csc2ccccc12	13	40*	28*	-10	50*	67*
COCCOC(=O)c1[nH]c2c(c1C)C(=O)CC(c1ccc(N(C)C)cc1)C2 (stereo unspecified)	16*	-7	6	6	-10	13
COc1ccc(CN(C)C(=O)c2cc(-c3ccccc3)nc3ccc(C)cc23)c(OC)c1OC	18*	-15	19	-11	10	63*
CCOC(=O)N(C)c1c(CC)nc2c(OCc3ccccc3C)cccn12	0	x	-1	12	x	x
O=C1NC(c2ccccc2)C(C(=O)c2cccs2)C(O)(C(F)(F)F)N1 (stereo unspecified)	0	-6	4	13	-2	14
On1ccccc1=S	3	41*	25*	18	37*	14
CC1(C)Cc2c(sc(NC(=O)c3ccc(S(=O)(=O)N4CCCCCC4)cc3)c2C#N)C(C)(C)N1	4	-6	-4	-5	-5	-1
O=C(CN1C(=O)CNC1=O)Nc1cc(Cl)cc(Cl)c1	0	-2	-16	19	-3	8
Cc1cc(C(=O)COc2ccccc2C(N)=O)c(C)n1C	2	-5	-8	10	-16	9
O=C1CC(Sc2nnc(-c3ccccc3)o2)C(=O)N1c1ccccc1 (stereo unspecified)	1	-6	4	8	-6	26
NC(=O)c1ccsc1NC(=O)COC(=O)Cc1ccccc1[N+](=O)[O-]	9	x	31*	-17	x	x
